# Biological target: Sphingosine 1-phosphate receptor 3 (Homo sapiens) (UniProt Q99500)
# Assay: Inhibitory effect towards Sphingosine 1-phosphate receptor Edg-3 (EDG3)
# Parameters: concentration or dose not given beside the values
# Settings: concentration not given here
# Summary of the method: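 Hela cells transfected with human EDG3 cDNA, seeded in DMEM/10% FBS for 24 h at 37 °C, then in MEM for 24 h. Cells are loaded with 5 µM Calcium Green-1 AM in D-PBS(+) for 60 min, given 10 µM test compound for 5 min, then challenged with 1 µM S1P. Fluorescence (ex 485/em 535 nm) is read every 3 s for 30 s. Inhibition (%) is the RFU difference versus the 0.1% DMSO control, averaged over triplicate wells, run on three separate days.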
# Sequence of Sphingosine 1-phosphate receptor 3 (Homo sapiens) (Q99500 whole entry): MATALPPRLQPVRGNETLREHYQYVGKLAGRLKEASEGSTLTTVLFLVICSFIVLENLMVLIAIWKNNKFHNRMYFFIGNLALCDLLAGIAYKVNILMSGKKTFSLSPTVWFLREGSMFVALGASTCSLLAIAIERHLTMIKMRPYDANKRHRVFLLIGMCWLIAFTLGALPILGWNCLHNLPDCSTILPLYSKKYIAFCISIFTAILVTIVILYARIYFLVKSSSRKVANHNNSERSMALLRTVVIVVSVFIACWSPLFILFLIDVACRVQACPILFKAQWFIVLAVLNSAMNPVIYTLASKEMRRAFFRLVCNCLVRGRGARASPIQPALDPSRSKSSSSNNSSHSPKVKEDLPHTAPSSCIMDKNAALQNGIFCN
row,inhibition [%],Structure (SMILES)
1,15.9,CCCCCCCCCCCCC1NC(C(=O)O)CS1 (stereo not drawn)
2,0,CCCCCCC1NC(C(=O)O)CS1 (stereo not drawn)
3,14.8,CCCCCCCCCC1NC(C(=O)O)CS1 (stereo not drawn)
4,0.3,CCCCCCCCCCCCC1NC(C(=O)O)CCS1 (stereo not drawn)
5,9.4,CCCCCCCCCCCC1NC(C(=O)O)CCS1 (stereo not drawn)
6,6.6,CCCCCCCCCCCCCC1NC(C(=O)O)CS1 (stereo not drawn)
7,43.4,CCCCCCCc1cccc(C2N[C@H](C(=O)O)CS2)c1 (stereo partly drawn)
8,26.4,CCCCCCCCCCC1NC(C(=O)O)CS1 (stereo not drawn)
9,6.9,CCCCCCCCCC1NC(C(=O)O)CCS1 (stereo not drawn)
10,42.9,CCCCCCCc1ccc(C2N[C@H](C(=O)O)CS2)cc1 (stereo partly drawn)
11,9.9,CCCCCc1cccc(C2N[C@H](C(=O)O)CS2)c1 (stereo partly drawn)
12,13,CCCCCc1ccc(C2N[C@H](C(=O)O)CS2)cc1 (stereo partly drawn)
13,9.3,CCCCCCCCCCC1NC(C(=O)O)CCS1 (stereo not drawn)
14,34.5,CCCCCCCCCC[C@H]1N[C@H](C(=O)O)CS1
15,5.9,CCCCCCCCCCCCCC1NC(C(=O)O)CCS1 (stereo not drawn)
16,37.2,CCCCCCCCCc1cccc(C2N[C@H](C(=O)O)CS2)c1 (stereo partly drawn)
17,21.9,CCCCCCCCCc1ccc(C2N[C@H](C(=O)O)CS2)cc1 (stereo partly drawn)
18,37.6,CCCCCCCCCCC[C@H]1N[C@H](C(=O)O)CS1
